High-throughput results: PubChem, several laboratories
Only some compounds are listed: those with a hit (about 2.6% of all), similar ones and a draw of the others.
T cell modulator = modulates CD8 T cell binding to vesicles; 2C CD8+ T cell-vesicle binding, flow cytometry; stronger effect = lower value; response (vesicle binding), % at 7 µM; 330,000 compounds, 0.068% hits; AID 2052;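 active means response, share of CD8 T cells binding vesicles, and their 90th percentile fluorescence all below set limits, cut at about 80% in these data, passing the limit was not always enough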;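 further: values below 100% mean blocked vesicle binding to the CD8+ T cells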
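incubation = binding step 1.5 h, 37 °C, antibody labelling 20 min, ice | test system = 2C mouse CD8+ T cells | read-out basis = percent CD8+ FL2 mean versus row control | controls = Peptide-free naked vesicles (low) and QL9 vesicles with 0.7% DMSO vehicle (high) | detection = flow cytometry of vesicle-bound cells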
Rce1 inhib = yeast Ras-converting enzyme inhibition. Q03530. yeast membranes, quenched prenylated peptide cleavage fluorescence. calls only. 290,000 compounds, 0.27% hits;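 active means fall in fluorescence gain of 50% or more versus controls, with final raw signal at or below 3038400; inconclusive means same 50% fall but final raw signal above 3038400; inactive means fall in fluorescence gain under 50%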;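 further: plate controls were neutral control wells for no effect and wells lacking membranes for full effect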
SKN-1 block = C. elegans SKN-1 inhibition; 360,000 compounds, 0.49% hits; inhibition, % at 21.8 µM; C. elegans VP596 Pgst-4::GFP/RFP ratio, acrylamide-induced, 24 h;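 active means interference check ratio from 0.5 to 1.5 plus GFP to RFP signal ratio inhibition reaching or exceeding a fixed threshold, cut at about 30% in these data, passing the limit was not always enough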
Myeloid diff 2 = myeloid differentiation induction; ER-HoxA9 myeloid progenitors, lysozyme-GFP differentiation, flow cytometry; calls only at 10 µM; 360,000 compounds, 1% hits;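 active means normalized GFP-positive differentiation at or above the plate's own cutoff, the solvent-only control mean plus 3 SD; inconclusive means no clear call, values can overlap the other calls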;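 further: cells exposed to compound for four days before flow analysis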
GRK2 aptamer HTS = inhibitors of human GRK2 displacing RNA aptamer | P25098 | bead flow cytometry, FAM-aptamer displacement from GRK2 | inhibition of aptamer binding, % at 10 µM | 330,000 compounds, 0.59% hits | AID 488847;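 active means inhibition of aptamer binding above 40%, roughly 3 SD of noise, on plates passing a quality check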;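 further: median bead fluorescence of bound FAM aptamer so fluorescent compounds give negative values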
Target sequence (P25098 whole entry, looked up): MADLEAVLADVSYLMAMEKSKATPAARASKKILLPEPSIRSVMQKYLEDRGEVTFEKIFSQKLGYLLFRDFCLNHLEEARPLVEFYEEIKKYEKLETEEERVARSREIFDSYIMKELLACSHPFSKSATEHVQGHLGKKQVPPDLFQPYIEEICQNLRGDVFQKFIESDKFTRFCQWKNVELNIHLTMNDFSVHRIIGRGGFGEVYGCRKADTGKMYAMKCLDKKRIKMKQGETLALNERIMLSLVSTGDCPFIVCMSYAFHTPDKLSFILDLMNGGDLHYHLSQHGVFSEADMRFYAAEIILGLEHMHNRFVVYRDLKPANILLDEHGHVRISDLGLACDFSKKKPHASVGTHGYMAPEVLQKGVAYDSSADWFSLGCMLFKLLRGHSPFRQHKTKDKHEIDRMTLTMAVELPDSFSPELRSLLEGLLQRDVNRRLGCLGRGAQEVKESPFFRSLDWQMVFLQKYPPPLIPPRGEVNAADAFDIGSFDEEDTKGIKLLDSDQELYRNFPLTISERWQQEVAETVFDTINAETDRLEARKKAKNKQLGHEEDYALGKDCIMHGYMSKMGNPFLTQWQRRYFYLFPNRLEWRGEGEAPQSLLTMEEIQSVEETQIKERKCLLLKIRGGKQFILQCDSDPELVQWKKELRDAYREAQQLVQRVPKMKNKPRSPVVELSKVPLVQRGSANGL
Rin1 Abl inh = blocks binding of human Rin1 to Abl. TR-FRET Rin1/Abl binding, biochemical. inhibition, % at 7.35 µM. 360,000 compounds, 0.4% hits. AID 588664; in the data active means inhibition above about 5%, passing the limit was not always enough
GRK2 CP1 = confirmation of human GRK2 inhibitors displacing RNA aptamer; bead-bound GRK2, FAM-aptamer displacement, flow cytometry; shares compounds with GRK2 aptamer HTS; aptamer displacement, % at 10 µM; 2,000 compounds, 4% hits;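 active means aptamer displacement above 40%, near three times the noise of non-fluorescent compounds, on plates passing quality checks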;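 further: negative values mostly reflect intrinsic compound fluorescence rather than true enhancement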
Aptamer quench = fluorescent aptamer quenching in GRK2 counter-screen dose response; shares compounds with GRK2 aptamer HTS; Fluorescent RNA aptamer beads, flow cytometry; stronger effect = higher value; fluorescence change (kMESF span), kMESF (no concentration beside the values); 110 tested, under 10 active; AID 504521;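 active means compounds whose bead fluorescence drops by more than 37 kMESF across the dose range, marking them as dye quenchers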
FAM quench CP1 = aptamer fluorescence quenching in GRK2 counter-screen; shares compounds with GRK2 aptamer HTS; AID 504580; fluorescence response (% of DMSO), % at 10 µM; 2,000 tested, under 10 active; Carboxyfluorescein RNA aptamer on beads, flow cytometry quenching; stronger effect = lower value;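 active means compounds that quench the bead-bound fluorescent RNA probe, cutting fluorescence to under half of the solvent control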;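 further: counterscreen run without GRK2 so only probe quenching by compound is measured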
GRK2 CP2 = human GRK2 inhibition confirmation, cherry pick 2. inhibition of aptamer binding, % at 10 µM. shares compounds with GRK2 aptamer HTS. bead-bound GRK2, FAM-aptamer displacement, flow cytometry. 360 tested, under 10 active;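 active means inhibition of aptamer binding above 40%, about triple the noise seen with nonglowing compounds, on plates passing quality control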;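 further: negative values mostly come from compounds that fluoresce themselves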
FAM quench SP = quenches fluorescent RNA aptamer, GRK2 hit artifact. fluorescence response vs DMSO, % at 10 µM. 360 tested, under 10 active. carboxyfluorescein RNA aptamer beads, flow cytometry quenching; stronger effect = lower value. shares compounds with GRK2 aptamer HTS. AID 588494;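 active means response vs DMSO under 50%, meaning signal dropped by over half, treated as fluorescence quencher; inconclusive means no clear call, values can overlap the other calls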;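 further: labelled aptamer on streptavidin beads without GRK2 as a quench counter-screen; 100% = bead fluorescence of DMSO wells and lower means quenching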
An asterisk follows results filed as active; i = inactive; ? = inconclusive; . = no result given.

SMILES	T cell modulator	Rce1 inhib	SKN-1 block	Myeloid diff 2	GRK2 aptamer HTS	Rin1 Abl inh	GRK2 CP1	FAM quench CP1	others
O=C(Nc1ccc(O)cc1)/C(=C\C=C\c1ccccc1)NC(=O)c1ccccc1	140.0	i	-12.6	i	1.0	-3.4	.	.
O=C(COC(=O)Cc1ccc(F)cc1)NCc1ccco1	274.2	i	5.1	i	52.0*	-4.7	21.8	92.6
O=C(O)c1cccc(-n2cccc2/C=N/O)c1	300.3	i	-19.6	i	54.0*	1.6	33.9	99.1	GRK2 CP2=25.5;FAM quench SP=100.0
O=C(c1ccc(F)cc1)N1CCOCC1	493.3	i	-1.4	i	50.0*	2.9	-0.4	101.1
CCNC(=O)NC(=O)C(C)OC(=O)[C@H](C)NS(=O)(=O)c1c(C)c(C)cc(C)c1C (some centres undefined)	271.8	i	7.2	i	3.0	-1.8	.	.
COc1ccc(S(=O)(=O)NCc2ccc3c(c2)OCO3)cc1C	377.3	i	12.9	i	71.0*	1.7	-0.2	100.0
NSc1nc(N)c2nc(-c3ccccc3)c(-c3ccccc3)nc2n1	296.0	i	2.4	i	1.0	0.8	.	.
CC(=O)N1CCCc2cc(S(=O)(=O)CCC(=O)N3CCN(c4cccc(C)c4)C(C)C3)ccc21 (centres undefined)	i	i	18.5	i	40.0	-0.7	28.1	99.8	Aptamer quench=-2.2
CCCCSCCCNC(=O)c1ccc2c(c1)N(CC)C(=O)c1ccccc1S2=O (centres undefined)	668.3	i	11.9	i	47.0*	-0.1	.	.	GRK2 CP2=9.4;FAM quench SP=100.0
COc1ccc(C(=O)CN2C(=O)NC3(CCCc4ccccc43)C2=O)c(OC)c1 (centres undefined)	198.7	i	10.7	i	0.0	-2.5	.	.
Cc1cc(C)nc(NC(=O)Cc2ccc(Br)cc2)n1	176.8	i	7.8	i	2.0	0.0	.	.
O=C(O)c1ccccc1-c1ccc(/C=c2\sc3nc4cc(Br)cnc4n3c2=O)o1	199.5	i	2.4	i	99.0*	5.0	89.9*	89.1	Aptamer quench=16.4
Cc1ccc(NC(=O)CCCC2CCCCC2)c(O)c1	324.9	i	-12.7	i	1.0	4.0	.	.
Cc1ccccc1CCN(CC(=O)NCc1ccc(F)cc1)C(=O)c1csnn1	392.2	i	-4.2	i	70.0*	0.6	0.8	98.9
CCC(=O)Nc1cccc(C2=NOC3(C2)C[C@H](C(N)=O)N(C(=O)Cc2ccc([N+](=O)[O-])cc2)C3)c1 (some centres undefined)	423.1	i	-5.1	i	3.0	1.8	.	.	GRK2 CP2=6.0;FAM quench SP=97.0
O=C(N=Nc1c(O)[nH]c2ccc(Cl)cc12)c1cc(-c2cccs2)nc2ccccc12	565.9	i	5.2	i	0.0	-6.0	-7.1	96.5
O=C1NC[C@@H](CCCCN2C[C@H](Cc3ccc(O)cc3)N(CCc3ccccc3)C(=O)C2=O)N(CCc2ccccc2)C1=O	.	.	8.1	i	.	.	.	.
Cc1cc(C)c(S(=O)(=O)Nc2nnc(CC(C)C)s2)c(C)c1	319.6	i	10.0	i	1.0	-1.0	.	.
O=C(NCc1ccccn1)C1(C(F)(F)F)C/C(=C\CCO)CCCO1 (centres undefined)	819.7	i	9.4	i	0.0	0.8	.	.
CN1C(=O)/C(=C/C=C2\SCCN2C)SC1=S	.	i	.	.	.	.	.	.
CC(=O)N1CCC(C(=O)NCCOc2cccc(C)c2)CC1	163.8	i	5.5	?	65.0*	0.5	-2.2	99.0
CC(=O)N/C(=C\c1ccccc1)C(=O)NCc1ccc2c(c1)OCO2	205.0	i	-7.8	i	64.0*	-3.3	1.0	97.0
